ChEMBL document CHEMBL1641365, “Synthesis, in vitro and in vivo preliminary evaluation of anti-angiogenic properties of some pyrroloazaflavones” (Bioorg Med Chem, 2011)
Activity calls are given as the source filed them. The calls are words filed in the database; no cut-off is given here.

Assays:
[1] = system: HUVEC; assay: Antiangiogenic activity against FGF2-induced in HUVEC cells assessed as inhibition of capillary-like formation at 10^-2 uM after 18 hrs by Matrigel assay; format: functional, cell-based; settings: Homo sapiens
[2] = system: HUVEC; assay: Induction of apoptosis in HUVEC cells assessed as proapoptotic effect after 24 hrs by TUNEL assay; format: functional, cell-based; settings: Homo sapiens
[3] = system: Mus musculus; assay: Antiangiogenic activity against FGF2-induced C57/BL6 mouse assessed as inhibition of angiogenesis at 0.01 uM, sc after 7 days by Matrigel plug assay; format: functional, organism-based
In short: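 Matrigel with heparin, with or without FGF-2 200 ng/plug plus test agent 0.01 µM, injected subcutaneously into the dorsal area of C57/BL6 mice. Animals were killed after 7 days. Plugs were removed and steeped overnight at 4 °C in 0.1% Brij-35 in PBS. Hemoglobin content of the plugs was measured.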

[4] = system: HUVEC; assay: Growth inhibition of HUVEC cells after 20 hrs by MTT assay; format: cell-based; settings: Homo sapiens
In short: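 Primary HUVECs, passages 2–4, were seeded at 2 × 10⁴ cells/cm². After 24 h they were exposed to a range of concentrations (10 to 10⁻⁵ µM). After 20 h, MTT (0.5 mg/mL) was read. IC50 is the concentration giving a 50% viability drop versus untreated cells; 10 µM was the top concentration. Values are means ± SD of at least three independent experiments.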

[5] = system: HUVEC; assay: Antiangiogenic activity against FGF2-induced in HUVEC cells assessed as inhibition of morphological change at 10^-2 uM after 18 hrs by capillary-like formation assay; format: functional, cell-based; settings: Homo sapiens
[6] = system: HUVEC; assay: Inhibition of growth factor-induced angiogenesis in HUVEC cells assessed as inhibition of cell migration at 10^-2 uM after 4 hrs by fluorescence microscopy; format: functional, cell-based; settings: Homo sapiens
[7] = system: HUVEC; assay: Antiangiogenic activity against FGF2-induced HUVEC assessed as inhibition of cell proliferation at 10^-2 uM after 24 hrs; format: functional, cell-based; settings: Homo sapiens
[8] = system: HUVEC; assay: Inhibition of growth factor-induced angiogenesis in HUVEC cells assessed as inhibition of in cell migration at 10^-5 uM after 4 hrs by fluorescence microscopy; format: functional, cell-based; settings: Homo sapiens
[9] = system: HUVEC; assay: Antiangiogenic activity against FGF2-induced in HUVEC cells assessed as inhibition of capillary-like formation at 10^-5 uM after 18 hrs by Matrigel assay; format: functional, cell-based; settings: Homo sapiens
[10] = system: HUVEC; assay: Antiangiogenic activity against FGF2-induced HUVEC assessed as inhibition of cell proliferation at 10^-5 uM after 24 hrs; format: functional, cell-based; settings: Homo sapiens
[11] = system: HUVEC; assay: Inhibition of growth factor-induced angiogenesis in HUVEC cells assessed as inhibition of cell migration at 10^-3 uM after 4 hrs by fluorescence microscopy; format: functional, cell-based; settings: Homo sapiens
[12] = system: HUVEC; assay: Antiangiogenic activity against FGF2-induced in HUVEC cells assessed as inhibition of morphological change at 10^-3 uM after 18 hrs by capillary-like formation assay; format: functional, cell-based; settings: Homo sapiens
[13] = system: HUVEC; assay: Antiangiogenic activity against FGF2-induced in HUVEC cells assessed as inhibition of capillary-like formation at 10^-3 uM after 18 hrs by Matrigel assay; format: functional, cell-based; settings: Homo sapiens
[14] = system: HUVEC; assay: Antiangiogenic activity against FGF2-induced HUVEC assessed as inhibition of cell proliferation at 10^-3 uM after 24 hrs; format: functional, cell-based; settings: Homo sapiens
[15] = system: HUVEC; assay: Antiangiogenic activity against FGF2-induced in HUVEC cells assessed as inhibition of morphological change at 10^-3 uM after 18 hrs by capillary-like formation assay; settings: Homo sapiens
[16] = system: HUVEC; assay: Inhibition of growth factor-induced angiogenesis in HUVEC cells assessed as inhibition of cell migration at 10^-4 uM after 4 hrs by fluorescence microscopy; format: functional, cell-based; settings: Homo sapiens
[17] = system: HUVEC; assay: Antiangiogenic activity against FGF2-induced HUVEC assessed as inhibition of cell proliferation at 10^-4 uM after 24 hrs; format: functional, cell-based; settings: Homo sapiens
[18] = system: HUVEC; assay: Antiangiogenic activity against FGF2-induced in HUVEC cells assessed as inhibition of capillary-like formation at 10^-4 uM after 18 hrs by Matrigel assay; format: functional, cell-based; settings: Homo sapiens

SMILES: O=c1cc(-c2ccccc2)[nH]c2c1ccc1c2ccn1CC1CC1
- Activity [1]: Active
- Activity [2]: Active
- Activity [3]: Active
- IC50 [4]: 4.2 µM
- Activity [5]: inactive
- inhibition [6]: Active

SMILES: COc1cccc(-c2cc(O)c3ccc4[nH]ccc4c3n2)c1
- Activity [7]: Active
- Activity [2]: Active
- IC50 [4]: 5.8 µM
- inhibition [6]: Active

SMILES: CCn1ccc2c3[nH]c(-c4ccccc4)cc(=O)c3ccc21
- Activity [1]: Active
- Activity [2]: Active
- IC50 [4]: 8.1 µM
- Activity [5]: inactive
- inhibition [6]: Active

SMILES: CCOC(=O)CCn1ccc2c3[nH]c(-c4ccccc4)cc(=O)c3ccc21
- Activity [1]: Active
- Activity [2]: Active
- Activity [3]: Active
- IC50 [4]: 5.7 µM
- Activity [5]: Active
- inhibition [6]: Active

SMILES: CC[C@]1(O)C[C@@H]2CN(CCc3c([nH]c4ccccc34)[C@@](C(=O)OC)(c3cc4c(cc3OC)N(C)[C@H]3[C@@](O)(C(=O)OC)[C@H](OC(C)=O)[C@]5(CC)C=CCN6CC[C@]43[C@@H]65)C2)C1 [VINBLASTINE]
- inhibition [8]: Active
- IC50 [4]: 0.049 µM
- Activity [9]: Active
- Activity [10]: Active

SMILES: O=c1cc(-c2ccc[nH]2)[nH]c2c1ccc1[nH]ccc12
- IC50 [4]: > 10 µM

SMILES: O=[N+]([O-])c1cccc(-c2cc(O)c3ccc4[nH]ccc4c3n2)c1
- inhibition [11]: Active
- Activity [12]: Active
- Activity [2]: Active
- Activity [3]: Active
- IC50 [4]: 0.45 µM
- Activity [13]: Active
- Activity [14]: Active
- Activity [15]: Active

SMILES: Oc1cc(-c2cccs2)nc2c1ccc1[nH]ccc12
- IC50 [4]: > 10 µM

SMILES: Oc1cc(-c2ccccc2)nc2c1ccc1[nH]ccc12
- inhibition [16]: Active
- Activity [2]: Active
- Activity [3]: Active
- Activity [17]: Active
- IC50 [4]: 0.043 µM
- Activity [18]: Active

SMILES: Cc1cc2c(ccc3c(=O)cc(-c4ccccc4)[nH]c32)[nH]1
- IC50 [4]: > 10 µM
